# Screening results (PubChem BioAssay)
# Rows were chosen to be rich in hits. Some 2.5% of all compounds tested hit in one or more screens of this group.
# SENP8 block-1 – inhibitors of human SENP8 protease | Q96LD8 | recombinant SENP8, Nedd8 substrate fluorescence | inhibition, % at 20 µM | actives 0.64% (n = 360,000); in the data active = inhibition mostly above about 40%, no sharp cut-off; inactive = mostly below about 27%
# SENP7 block – blocks the human protease SENP7; inhibition, % at 5 µM; recombinant SENP7, Z-RLRGG-aminoluciferin luminescence, 40 min; actives 1.5% (n = 330,000);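 active = inhibition above about 50% at the single test dose, limit read from the data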;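 also: plate controls were DMSO with enzyme for no effect and no enzyme buffer wells for full effect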
# SENP8 block-2 – inhibitors of human SENP8 protease; actives 1.2% (n = 330,000); purified SENP8, Z-RLRGG-aminoluciferin cleavage, luminescence; AID 2540; Q96LD8; inhibition, % at 10 µM; in the data active = inhibition above about 50%
# SENP6 inh – SENP6 protease inhibition. actives 1.8% (n = 330,000). AID 2599. Q9GZR1. inhibition, % at 10 µM. Recombinant SENP6 catalytic domain, aminoluciferin luminescence;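 active = inhibition above about 50% at the single tested dose, limit read from the data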;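 also: plate controls were DMSO wells with enzyme for no effect and DMSO wells lacking enzyme for full effect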
# SENP1 inh – blocks the human SENP1 SUMO protease catalytic domain; Q9P0U3; recombinant SENP1 catalytic domain, CyPet-SUMO1-YPet FRET cleavage; inhibition, % at 10 µM; actives 0.21% (n = 360,000);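 active = inhibition at least 30% at 10 µM, raw YFP signal under a set limit, fluorescence ratio 0.5 to 1.5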;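 also: 0% = enzyme with DMSO and 100% = no enzyme wells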
# Target sequence (Q9P0U3 419-644 limits assumed): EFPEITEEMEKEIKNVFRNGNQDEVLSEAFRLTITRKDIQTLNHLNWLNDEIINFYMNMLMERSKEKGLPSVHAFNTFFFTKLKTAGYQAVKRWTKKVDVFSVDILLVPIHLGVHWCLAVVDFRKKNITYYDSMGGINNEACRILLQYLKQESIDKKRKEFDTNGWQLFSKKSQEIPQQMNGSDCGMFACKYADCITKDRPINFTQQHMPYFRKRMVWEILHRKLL
#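 Test system: recombinant human SENP1 catalytic domain, His6-tagged / Medium: pH 8 Tris buffer with EDTA, NaCl, BME, BSA, NP40, catalase / Also added: SUMO1 FRET substrate flanked by Cypet and Ypet, 25 nM / Times: 50 min reaction at room temperature / Signal: FRET, CFP and YFP emission / Control set: no-enzyme low control and enzyme-plus-DMSO high control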
# SENP8 confirm – human SENP8 inhibition, confirmed. shares compounds with SENP7 block. Recombinant SENP8, Z-RLRGG-aminoluciferin luminescence, 60 min. inhibition, % at 12.5 µM. actives 40% (n = 6,200). AID 488912;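 active = mean inhibition across replicates above about 50%, limit read from the data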
# SENP6 conf – human SENP6 inhibition, confirmed. shares compounds with SENP7 block. recombinant SENP6, Z-RLRGG-aminoluciferin luminescence. inhibition, % at 12.5 µM. actives 58% (n = 6,200). AID 488915
# SENP7 conf – confirmation of human SENP7 protease inhibitors; actives 69% (n = 6,200); inhibition, % at 12.5 µM; recombinant SENP7, Z-RLRGG-aminoluciferin luminescence, 40 min; shares compounds with SENP7 block; AID 488917
# Casp3 select – selectivity test for SENP inhibitors: human caspase-3 inhibition; shares compounds with SENP7 block; purified caspase-3, Z-DEVD-aminoluciferin luminescence, 60 min; inhibition, % at 12.5 µM; actives 60% (n = 6,200);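 active = mean inhibition above about 50%, limit read from the data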;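 also: plate controls were enzyme with DMSO for no effect and wells without caspase-3 for full effect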
# Target sequence (P42574 28-227 limits assumed): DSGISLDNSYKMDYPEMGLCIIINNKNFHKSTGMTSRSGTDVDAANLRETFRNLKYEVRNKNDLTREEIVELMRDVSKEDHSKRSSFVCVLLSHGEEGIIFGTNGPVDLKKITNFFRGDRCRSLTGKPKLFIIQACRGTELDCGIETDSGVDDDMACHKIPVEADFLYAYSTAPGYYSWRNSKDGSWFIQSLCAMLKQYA
# Luc interf – luminescence interference (SENP counter-screen). Pre-incubated SENP8/Z-RLRGG-aminoluciferin, luciferase luminescence interference. actives 39% (n = 6,200). inhibition, % at 12.5 µM. shares compounds with SENP7 block;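 active = mean inhibition above about 50% when retested at one dose, limit read from the data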;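 also: plate controls were DMSO wells with completed reaction for no effect and substrate without enzyme for full effect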
# The depositor's hits bear a star; · = no result given.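 The calls were made as follows, unless noted: active = mean inhibition above about 50% in the one-dose retest (limit read from the data); inactive = the rest.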
SMILES,SENP8 block-1,SENP7 block,SENP8 block-2,SENP6 inh,SENP1 inh,SENP8 confirm,SENP6 conf,SENP7 conf,Casp3 select,Luc interf
CC1(C)CCC[C@]2(C)[C@H]3Cc4cc(O)ccc4O[C@]3(C)CC[C@@H]12,10.1,0.4,4.8,-4.9,-6.1,·,·,·,·,·
COc1ccc(NC(=O)N2CCc3ccccc32)cc1,13.3,95.9*,86.3*,95.5*,3.7,92.8*,93.1*,99.1*,94.3*,91.3*
COCCNc1nc(Oc2ccc(C(N)=O)cc2)c2sccc2n1,-235.5,·,·,·,2.3,·,·,·,·,·
Cc1ccc2c(c1)c(-c1ccccc1)nc1nncn12,5.7,-1.7,6.5,-10.9,4.0,·,·,·,·,·
CCc1ccc(-c2csc(NC(=O)C3=COCCO3)n2)cc1,-7.8,29.6,36.4,60.1*,-0.6,36.6,32.4,72.8*,16.3,7.2
O=C(Nc1cccc(C(=O)O)c1)Nc1ccc2c(c1)OCO2,3.7,99.8*,92.5*,96.4*,0.2,97.0*,97.0*,101.4*,93.3*,96.3*
CCc1ccc(C2CC(c3ccco3)=NN2S(C)(=O)=O)cc1 (centres undefined),21.8,92.4*,89.2*,93.6*,-8.5,96.3*,96.9*,101.7*,95.8*,92.5*
COc1ccc(SC[C@H](C)CN2CC[C@H](C(C)(C)C)CCC2=O)cc1,13.1,-8.1,-10.6,-11.6,0.0,·,·,·,·,·
O=C(Nc1ccccc1)c1sc(Cl)nc1-c1ccccc1,3.8,5.1,2.4,4.1,-0.9,·,·,·,·,·
O=C(C[n+]1ccc2ccccc2c1)c1ccc(NC(=O)c2ccccc2)cc1,14.6,3.1,7.5,12.7,-1.0,·,·,·,·,·
CN(C(=O)COc1ccc2ccc(=O)oc2c1)C1CCS(=O)(=O)C1 (centres undefined),-290.7,92.3*,1.7,12.2,1.1,5.7,6.9,10.3,7.0,0.5
CC(C)C1Oc2ccccc2C(=O)N(CC(=O)c2ccc3c(c2)OCCO3)C1=O (centres undefined),3.8,55.5*,-20.4,15.6,1.1,2.0,5.7,12.6,25.9,-3.6
CCCCN1CCc2c([nH]c3c(C)cccc23)C1=O,-7.3,-7.7,-19.0,-0.9,-2.4,·,·,·,·,·
Cc1cc(=O)[nH]c(N=N/C(=N/Nc2ccc(O)cc2)c2ccccc2)n1,11.4,17.3,38.3,61.2*,48.4*,16.7,15.3,14.4,46.1,8.5
O=C(Nc1cc2c(cc1[N+](=O)[O-])OCCO2)c1cccnc1,22.2,-4.0,0.2,-11.0,1.9,·,·,·,·,·
COc1ccc(-c2cc(C(=O)NC(Cc3cc4ccccc4[nH]3)C(=O)O)c(C)o2)cc1OC (centres undefined),1.3,2.6,0.8,17.4,1.6,·,·,·,·,·
Cc1ccc(-c2nc3cc(N)ccc3o2)c(C)c1,-481.8,66.5*,69.4*,82.8*,-31.1,57.8*,73.0*,92.4*,54.6*,28.4
O=C(O)c1cc(N=Nc2c(O)ccc3ccccc23)cc(C(=O)O)c1,31.0,·,·,·,13.2,·,·,·,·,·
COc1cccc(C(C(=O)NCc2ccccc2)N2CCN(c3cccc(C)c3C)CC2)c1OC (centres undefined),14.6,·,·,·,1.9,·,·,·,·,·
Cc1ccc(-c2csc(NC(=O)COC(=O)c3cccc(S(=O)(=O)N4CCOCC4)c3)n2)cc1,·,35.7,0.5,51.4*,·,51.8*,51.3*,83.3*,69.9*,53.0*
Cc1cc(C)n(C(=O)/C=C/c2cccs2)n1,11.2,56.3*,-26.6,-11.4,1.1,1.3,-10.5,5.1,-6.2,8.0
C=CCNC(=S)N1CCN(Cc2ccccc2)CC1,12.3,-3.0,-7.4,-1.8,2.4,·,·,·,·,·
O=C(Nc1ccc(S(=O)(=O)N2CCCCC2)cc1)C1CC(=O)N(c2ccc(Cl)cc2)C1 (centres undefined),0.1,2.6,1.7,-16.3,1.9,·,·,·,·,·
Cc1ccc(C(=O)NN2C(=O)/C(=C/c3cccn3C)SC2=S)cc1,28.3,8.3,-1.2,-15.4,-57.9,·,·,·,·,·
